How the values were obtained:
[1] = test system: Jurkat; experiment: In vitro inhibition of Jurkat cell proliferation; format: functional, cell-based; conditions: Homo sapiens
Procedure, shortened: (§1)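 Exponentially growing cells kept as stationary suspension in RPMI 1640 with 10% FCS, 2 mM L-glutamine, penicillin/streptomycin; exposed to a range of drug concentrations (DMSO stock 1 mg/mL, diluted just before addition) for 4 days; survivors counted by Coulter counter. IC50 vs untreated controls, duplicate cultures per concentration, experiments repeated at least twice, vehicle controls included.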

[2] = test system: K562; experiment: In vitro inhibition of K-562 cell proliferation; format: functional, cell-based; conditions: Homo sapiens; procedure, shortened: as §1
[3] = test system: Human immunodeficiency virus 1; experiment: Inhibitory concentration against HIV-1 LTR polymerase chain reaction product; format: functional
Procedure, shortened: (§2)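 Target DNA was 20 ng of preamplified, purified PCR product, preincubated 5 min at room temperature with increasing drug amounts, then PCR-amplified with Taq: 92 °C 1 min, 62 °C annealing 1 min, 72 °C 1 min. Products run on 2% agarose gels; IC50 is the concentration giving 50% inhibition of PCR product generation.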

[4] = Inhibitory concentration against human c-myc polymerase chain reaction product; format: functional; procedure, shortened: as §2
[5] = target: Nucleic Acid; experiment: Inhibitory concentration against human estrogen receptor(ER) polymerase chain reaction product; format: nucleic-acid assay
Procedure, shortened: as §2, with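 “of pBLCAT8ERCAT1 plasmid,” for “of preamplified, purified PCR product,”, “min, 55” for “min, 62”, “of ER” for “of”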

Compound | IC50 [1] [nM] | IC50 [2] [nM] | IC50 [3] [nM] | IC50 [4] [nM] | IC50 [5] [nM]
COc1cc2c(cc1OC)C(=O)N1CCC[C@H]1C=N2 | 2200 | 1000 | – | – | –
COC(=O)CCOc1cc2c(cc1OC)C(=O)N1CCC[C@H]1C=N2 | 3000 | 1500 | > 250000 | > 250000 | > 250000
Cn1cc(NC(=O)c2cc(NC(=O)c3cc(NC=O)cn3C)cn2C)cc1C(=O)NCCC(=N)N | 20000 | 12000 | 50000 | 25000 | 5000
COc1cc2c(cc1OCCC(=O)Nc1cc(C(=O)Nc3cc(C(=O)Nc4cc(C(=O)Nc5cc(C(=O)NCCC(=N)N)n(C)c5)n(C)c4)n(C)c3)n(C)c1)N=C[C@@H]1CCCN1C2=O | 70 | 40 | 2000 | 2000 | 200
COc1cc2c(cc1OCCC(=O)Nc1cc(C(=O)Nc3cc(C(=O)NCCC(=N)N)n(C)c3)n(C)c1)N=C[C@@H]1CCCN1C2=O | 50000 | 6000 | 800 | 6000 | 2000
COc1cc2c(cc1OCCC(=O)Nc1cc(C(=O)NCCC(=N)N)n(C)c1)N=C[C@@H]1CCCN1C2=O | 80000 | > 100000 | 1000 | 4000 | 3000
Cn1cc(NC(=O)c2cc(NC(=O)c3cc(NC(=O)c4cc(N)cn4C)cn3C)cn2C)cc1C(=O)NCCC(=N)N | 25000 | 12000 | 20000 | 12000 | 500
COc1cc2c(cc1OCCC(=O)Nc1cc(C(=O)Nc3cc(C(=O)Nc4cc(C(=O)NCCC(=N)N)n(C)c4)n(C)c3)n(C)c1)N=C[C@@H]1CCCN1C2=O | 800 | 700 | 2000 | 2500 | 800

— ChEMBL document CHEMBL1132187, “Synthesis, in vitro antiproliferative activity, and DNA-binding properties of hybrid molecules containing pyrrolo[2,1-c][1, 4]benzodiazepine and minor-groove-binding oligopyrrole carriers” (J Med Chem, 1999)
